Bioassay records deposited in PubChem BioAssay by several laboratories.
APOBEC3G inh: APOBEC3G (human) deaminase inhibition. AID 493012. 0.28% of 330,000 active. inhibition, % at 20 µM. Q9HC16. recombinant A3G, ssDNA deamination FAM/TAMRA fluorescence;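 active means inhibition of at least 40% at 20 µM, with no more than 30% in the related APOBEC3A deaminase screen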;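 further: plate controls were DMSO wells with A3G for no effect and wells lacking A3G enzyme for full effect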
PfM18AAP inh-1: PfM18AAP enzyme inhibition. inhibition, % at 7.35 µM. AID 1822. 1.2% of 290,000 active. recombinant PfM18AAP, H-Glu-NHMec fluorogenic cleavage;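 active means inhibition above the campaign mean inhibition over all tested compounds plus 3 SD, cut at about 28% in these data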;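 further: 0% = plate median of test compound wells and 100% = 2 mM ZnCl2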
APOBEC3A inh: inhibitors of human APOBEC3A DNA deaminase. recombinant A3A, FAM/TAMRA ssDNA deamination fluorescence. P31941. 0.41% of 330,000 active. inhibition, % at 20 µM;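 active means at least 40% inhibition at 20 µM here, with at most 30% in a related deaminase screen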;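 further: plate controls were A3A with DMSO for no effect and wells lacking A3A enzyme for full effect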
Target sequence (P31941 whole entry, looked up): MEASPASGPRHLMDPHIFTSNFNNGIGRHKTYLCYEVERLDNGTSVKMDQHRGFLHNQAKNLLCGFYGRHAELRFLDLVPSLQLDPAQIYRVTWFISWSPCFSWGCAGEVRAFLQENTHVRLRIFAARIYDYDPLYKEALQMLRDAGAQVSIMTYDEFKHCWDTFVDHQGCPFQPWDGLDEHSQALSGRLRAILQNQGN
PfGluPho inh: PfG6PD (Plasmodium falciparum) enzyme inhibition; PfGluPho enzyme, NADPH resazurin-diaphorase fluorescence; inhibition, % at 20 µM; 0.78% of 350,000 active;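 active means inhibition reaching at least a set limit at 20 µM in the primary screen, cut at about 59% in these data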;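 further: 0% = DMSO wells with substrate and 100% = DMSO wells lacking glucose-6-phosphate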
HKDC1 inhibitor: inhibitors of human hexokinase HKDC1; Q2TB90; recombinant HKDC1, G6PDH/diaphorase resazurin coupled fluorescence; inhibition, % at 20 µM; 0.16% of 340,000 active; AID 493160;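 active means inhibition above about 35% when tested at 20 µM, limit read from the data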;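 further: plate controls were DMSO wells with enzyme for no effect and DMSO wells lacking enzyme for full effect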
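Material: recombinant HKDC1 hexokinase; Amount: HKDC1 at 5 µg/mL; Medium: Tris pH 8.0 buffer with MgCl2, Tween-20, BSA, BME; Schedule: 90 min reaction incubation at room temperature, dark; Technique: coupled resazurin fluorescence, excitation 525 nm, emission 613 nm.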
UBC9 SUMO inh: blocks human SUMOylation mediated by UBC9 | 0.36% of 290,000 active | inhibition, % at 35 µM | AID 2006 | HTRF SUMOylation assay, SAE1/SAE2 + UBC9, in vitro | P63279; in the data active means inhibition above about 50%, passing the limit was not always enough
Target sequence (P63279 whole entry, looked up): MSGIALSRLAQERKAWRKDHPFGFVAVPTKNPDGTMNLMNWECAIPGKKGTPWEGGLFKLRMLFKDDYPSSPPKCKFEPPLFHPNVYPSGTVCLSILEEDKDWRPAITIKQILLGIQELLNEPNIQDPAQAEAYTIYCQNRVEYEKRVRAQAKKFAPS
PfM18AAP inh-2: confirmation of Plasmodium falciparum M18 aspartyl aminopeptidase inhibitors; shares compounds with PfM18AAP inh-1; recombinant PfM18AAP, H-Glu-NHMec fluorogenic cleavage; inhibition, % at 7.35 µM; 28% of 2,400 active; AID 2170;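 active means mean inhibition over replicate wells above the hit cutoff set for the earlier primary screen, cut at about 29% in these data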;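 further: 0% = median of test compound wells and 100% = 2 mM ZnCl2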
CTSL1 confirm: Cathepsin L (human) inhibition, confirmation; inhibition, % at 5.96 µM; 2,400 tested, under 10 active; purified cathepsin L1, Z-Leu-Arg-MCA fluorescence; shares compounds with PfM18AAP inh-1;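 active means average inhibition across replicates above the hit cutoff set in the earlier primary screen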;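 further: 0% = median of test compound wells and 100% = Z-Phe-Ala-diazomethylketone 1 µM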
Target sequence (P07711 whole entry, looked up): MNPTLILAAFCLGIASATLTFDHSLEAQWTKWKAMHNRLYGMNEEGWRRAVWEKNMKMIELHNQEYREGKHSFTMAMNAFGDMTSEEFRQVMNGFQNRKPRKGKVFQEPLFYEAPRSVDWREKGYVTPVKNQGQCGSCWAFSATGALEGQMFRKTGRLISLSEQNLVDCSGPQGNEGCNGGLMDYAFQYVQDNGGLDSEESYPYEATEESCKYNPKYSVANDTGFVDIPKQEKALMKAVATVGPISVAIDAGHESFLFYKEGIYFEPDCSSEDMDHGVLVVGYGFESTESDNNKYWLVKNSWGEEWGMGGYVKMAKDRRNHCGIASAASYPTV
Starred values were filed as active, the others as inactive; · = not tested or not shown. This is a sample that favours compounds with a hit; in the whole collection about 2.4% have one here.

SMILES | APOBEC3G inh | PfM18AAP inh-1 | APOBEC3A inh | PfGluPho inh | HKDC1 inhibitor | UBC9 SUMO inh | PfM18AAP inh-2 | CTSL1 confirm
CCN1CCc2c(sc(NC(=S)NC(=O)c3ccccc3)c2C#N)C1 | 14 | 38* | -4 | 47 | -1 | -15 | -29 | 2
CC(C)Cc1nc2sc3c(=O)[nH]cnc3c2c2c1CCCC2 | -6 | 1 | -3 | -5 | -2 | -11 | · | ·
CCC1CCCCN1Cc1nc2c(c(=O)n(C)c(=O)n2C)n1CC(C)C (stereo not given) | -4 | · | -2 | -9 | -1 | -7 | · | ·
CCc1nnc(N/N=C/c2c(Cl)cccc2Cl)n1N | -1 | 56* | 0 | 32 | -17 | -5 | -40 | 2
NC(=O)CC(NC(=O)Cc1cccc2ccccc12)c1ccc(NCCN2CCCC2)c([N+](=O)[O-])c1 (stereo not given) | -8 | -3 | 19 | 13 | -6 | 10 | · | ·
c1ccc(N2CCN(c3ncccn3)CC2)cc1 | -5 | -3 | 1 | -1 | -2 | 13 | · | ·
O=C(CN1CCN(S(=O)(=O)c2ccc(Br)cc2)CC1)c1ccc(O)c(O)c1 | -3 | 72* | -4 | -7 | -4 | -6 | 40* | -1
O=C(O)c1ccc(Nc2nc3ccccc3nc2NS(=O)(=O)c2cccs2)cc1 | -3 | -6 | -3 | -12 | -3 | 6 | · | ·
O=C(NCc1ccccn1)C(=O)N/N=C/c1ccc2c(c1)OCO2 | -8 | 37* | -6 | -6 | -2 | 3 | -25 | 7
O=C(Cc1cnn(-c2ccccc2)c1)c1ccc(O)c(O)c1O | 3 | 38* | 6 | 22 | 1 | 38 | 11 | -10
C=C(Cl)COc1ccc2c(CC)cc(=O)oc2c1 | -6 | -22 | -5 | 3 | -6 | 6 | · | ·
Cc1csc(/C(=N/OC(=O)c2ccco2)C(N)=O)n1 | -5 | 51* | -5 | -9 | -7 | 1 | 9 | -5
NNC(=O)c1c(O)c2cccc3c2n(c1=O)CCC3 | 1 | 34* | 1 | 17 | 5 | 5 | -4 | 2
Cc1[nH]nc2c1[C@@H](c1ccccc1[N+](=O)[O-])C(C#N)=C(N)O2 | -6 | 36* | -2 | 8 | 4 | 0 | 10 | 3
O=C(NNS(=O)(=O)c1ccc(F)cc1)c1ccc2c(c1)OCO2 | 3 | 50* | 1 | -17 | 3 | 14 | 11 | 2
CC(=O)OCCCNc1cc(Sc2ccc(C)cc2)c2nonc2c1[N+](=O)[O-] | -10 | -7 | -2 | 17 | 3 | 27 | · | ·
CCCCNC(=O)CNC(=O)c1nn(-c2ccc(OC)c(OC)c2)c(=O)c2ccccc12 | · | · | · | -17 | · | · | · | ·
CC(C)(C)c1ccc(O)c(N=Cc2cc3c(cc2[N+](=O)[O-])OCO3)c1 | -4 | 36* | -5 | 38 | 5 | 8 | 90* | 1
CC1(C)OC(=O)C(=CNCC(O)c2ccccc2)C(=O)O1 (stereo not given) | -3 | 1 | -2 | -4 | -6 | 0 | · | ·
Nc1cc(=O)[nH]c(=S)n1-c1ccccc1 | -2 | -20 | 1 | -15 | -3 | 10 | · | ·
Cc1cc(C)nc(NS(=O)(=O)c2ccc(N)cc2)n1 | -8 | 3 | -2 | 2 | -6 | 14 | · | ·
CC(C)Cn1c2ccccc2c2cc(C(=O)O)ccc21 | -4 | 55* | 7 | -11 | -12 | 18 | -43 | 1
Nn1c(Cc2cccc3ccccc23)nnc1SCc1ccccc1Cl | -9 | 9 | -3 | 1 | 2 | -25 | · | ·
Cc1c(NS(=O)(=O)c2cccc(C(=O)N3CCCC3)c2)c(=O)n(-c2ccccc2)n1C | -7 | · | -4 | 10 | -3 | · | · | ·
Nc1nncn1C(=O)CCCOc1ccc(Cl)cc1Cl | -1 | 47* | 4 | -7 | 15 | -9 | 63* | 4
SMILES | APOBEC3G inh | PfM18AAP inh-1 | APOBEC3A inh | PfGluPho inh | HKDC1 inhibitor | UBC9 SUMO inh | PfM18AAP inh-2 | CTSL1 confirm
O=[N+]([O-])c1ccc2nc(-c3cccnc3)[nH]c2c1 | -4 | -8 | -6 | 41 | 3 | 20 | · | ·
COc1ccccc1CC(=O)Nc1ccc(Cl)cc1C(=O)O | -1 | -2 | 0 | 42 | -5 | 19 | · | ·
Cc1nc2ccccn2c1-c1csc(Nc2ccc(C(=O)O)cc2)n1 | -2 | 43* | 0 | 16 | 4 | -3 | 23 | 0
CSCCC(NC(=O)c1ccc(Cl)cc1Cl)C(=O)N1CC(C)OC(C)C1 (stereo not given) | -10 | · | -2 | -5 | -5 | · | · | ·
O=S(=O)(NNc1nccc(C(F)(F)F)n1)c1cccc(Cl)c1Cl | -12 | 56* | -3 | 57 | -1 | 4 | 14 | 6
CC1=C(C(=O)OCc2ccccc2)C(c2ccsc2)NC(=O)N1C (stereo not given) | -3 | -12 | 0 | -1 | -9 | 16 | · | ·
C=CCn1c(-c2ccc(OC)c(OC)c2)n[nH]c1=S | 16 | 36* | 4 | 21 | -4 | -13 | -27 | -2
CCCS(=O)(=O)N1CCC(C(=O)NCCCN(CC)c2cccc(C)c2)CC1 | -5 | 40* | -5 | 25 | 2 | -10 | -15 | 0
CCC(=O)Nc1nc2ccc(NC(=O)COc3ccccc3)cc2s1 | 8 | 43* | -2 | -3 | -5 | 3 | -42 | -10
Cc1ccc(NC(=O)Nc2ncccc2C)cc1 | 0 | 4 | -2 | 12 | 1 | 0 | · | ·
COCC(=O)/C=C1\Sc2ccccc2N1C | -8 | 9 | -3 | 14 | -6 | 22 | · | ·
O=[N+]([O-])c1ccc(NNC(=S)Nc2ccccc2)cc1 | -5 | 39* | -4 | 51 | 2 | 1 | 32* | -9
Cc1[nH]nc2c1C(c1ccco1)C(C#N)=C(N)O2 (stereo not given) | -6 | 14 | -4 | -8 | 0 | -4 | · | ·
Cc1ccc(C)c(N=Cc2cc3c(cc2[N+](=O)[O-])OCO3)c1 | 2 | 17 | 8 | 12 | 21 | 10 | · | ·
Cc1cc(=O)[nH]c(SCC(=O)NNC(=O)Cc2ccccc2)n1 | -5 | 36* | -2 | -12 | 2 | -12 | 2 | -5
COc1ccc(/C=N/Nc2nonc2N)cc1 | -6 | 32* | -4 | -2 | -11 | -6 | -30 | -2
NC(=O)CNc1ncc(C(F)(F)F)cc1Cl | -4 | 1 | 1 | 6 | 2 | -1 | · | ·
Cc1cc(O)c2/c(=N\N)c(-c3csc(C)n3)coc2c1 | -1 | 71* | 6 | 37 | -3 | -25 | 48* | -1
CCCCCn1c(NC(=O)c2ccco2)c(S(=O)(=O)c2ccc(C)cc2)c2nc3ccccc3nc21 | -4 | -16 | -1 | 17 | 5 | · | · | ·
CCc1nnc(NC(=O)CSc2nnc(CSc3nc(C)cc(C)n3)o2)s1 | -10 | 36* | -3 | -4 | -6 | -8 | -28 | 1
